# From ChEMBL document CHEMBL3259732, “Vascular effects of diphenylmethoxypiperidine-derived dopamine uptake inhibitors” (2014)
# Activity calls are given as the source filed them. The calls are words filed in the database; no cut-off is given here.
# What was measured:
# Format in all cases: functional
# [1] = Vascular activity in receptor-dependent rat mesenteric resistance artery assessed as inhibition of noradrenaline-induced contraction at 3 x 10^-6 M after 5 mins
# How it was run: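 Rat mesenteric resistance arteries set to optimal diameter (OD = 0.9 L100, from the diameter at 100 mmHg transmural pressure). Rings pre-incubated with test agent at 3 x 10^-6 M, then given a dose–response curve to noradrenaline as the receptor-dependent contraction. Inhibition read against control arteries, p<0.05.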
# [2] = Vascular activity in receptor-dependent rat mesenteric resistance artery assessed as inhibition of noradrenaline-induced contraction at 3 x 10^-6 M after 5 mins relative to maximal response to KCl; set-up: scale not given: the % may be the effect or the level left
# [3] = (§1) Vascular activity in receptor-independent rat mesenteric resistance artery assessed as inhibition of KCl-induced contraction at 3 x 10^-6 M after 5 mins
# How it was run: (§2)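 Receptor-independent response in rat mesenteric resistance arteries normalized to optimal diameter at 100 mmHg transmural pressure. After pre-incubation with test agent at 3 x 10^-6 M, maximal contraction to 75 mM KCl was recorded. Block was judged against control arteries, p<0.05.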
# [4] = species: Rattus norvegicus; experiment: as §1; how it was run: as §2
compound,measurement,setting,value
CN1CCC(OC(c2ccc(F)cc2)c2ccc(F)cc2)CC1,pD2,[1],5.1
same,Activity,[2],121%
same,inhibition at 3 µM,[3],70%
Fc1ccc(C(OC2CCNCC2)c2ccc(F)cc2)cc1,pD2,[1],5.17
same,Activity,[2],116%
same,inhibition at 3 µM,[3],70%
NC[C@H](O)c1ccc(O)c(O)c1.O=C(O)C(O)C(O)C(=O)O,pD2,[1],5.95
same,Activity,[2],122%
COC(=O)[C@H]1[C@@H](OC(=O)c2ccccc2)C[C@@H]2CC[C@H]1N2C [COCAINE],pD2,[1],6.52
same,Activity,[2],130%
same,inhibition,[4],inactive
CC(C)N1CCC(OC(c2ccc(F)cc2)c2ccc(F)cc2)CC1,pD2,[1],4.48
same,Activity,[2],121%
same,inhibition,[4],Active
CCCCN1CCC(OC(c2ccc(Cl)cc2)c2ccc(Cl)cc2)CC1,pD2,[1],4.26
same,Activity,[2],99%
same,inhibition,[4],Active
CN1CCC(OC(c2ccccc2)c2ccc(Cl)cc2)CC1 (stereo not drawn),pD2,[1],5.08
same,Activity,[2],113%
same,inhibition at 3 µM,[3],70%
CN1CCC(OC(c2ccccc2)c2ccccc2)CC1 [DIPHENYLPYRALINE],pD2,[1],5.38
same,Activity,[2],129%
same,inhibition at 3 µM,[3],70%
